According to ChEMBL document CHEMBL3603811, “Design, chemical synthesis and biological evaluation of 3-spiromorpholinone/3-spirocarbamate androsterone derivatives as inhibitors of 17β-hydroxysteroid dehydrogenase type 3” (Bioorg Med Chem, 2015):

Experiments:
[1] = target: T1, 17-beta-hydroxysteroid dehydrogenase type 3 (Rattus norvegicus, UniProt O54939); assay: Inhibition of 17beta-HSD3 in rat testes microsomes using [14C]-4-androstene-3,17-dione as substrate after 2 hrs; set-up: species or system Testis
T1 sequence (O54939 whole entry): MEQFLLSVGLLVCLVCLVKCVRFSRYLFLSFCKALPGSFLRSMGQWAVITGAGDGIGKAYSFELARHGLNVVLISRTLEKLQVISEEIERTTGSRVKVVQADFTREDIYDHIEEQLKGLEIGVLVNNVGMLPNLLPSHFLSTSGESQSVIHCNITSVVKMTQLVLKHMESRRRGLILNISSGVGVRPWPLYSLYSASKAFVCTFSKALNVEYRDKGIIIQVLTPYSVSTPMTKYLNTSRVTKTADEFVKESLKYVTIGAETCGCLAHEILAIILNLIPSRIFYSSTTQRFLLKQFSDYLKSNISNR
Summary of the method: (§1)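 Rat testis microsomes: homogenate in phosphate/sucrose/EDTA buffer pH 7.5 with protease inhibitors, spun 12,500g, then pellet from 100,000g, at 4 °C. Reaction 2 h at 37 °C in 50 mM sodium phosphate pH 7.4, 20% glycerol, 1 mM EDTA, with NADPH and [14C]-Δ4-dione (50 nM). Inhibitor in DMSO. [14C]-T and substrate identified against reference steroids and quantified. Percent transformation and percent inhibition calculated.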

[2] = target: T2, 17-beta-hydroxysteroid dehydrogenase type 3 (Rattus norvegicus) (UniProt O54939); assay: Inhibition of 17beta-HSD3 in rat testes microsomes using [14C]-4-androstene-3,17-dione as substrate measured based on 33% of initial enzyme transformation at 1 uM after 2 hrs; settings: Testis; summary of the method: as §1
T2 sequence (whole entry): T1 sequence (O54939 whole entry)

[3] = tested on: LAPC4; assay: Androgenic activity in human LAPC4 cells expressing androgen receptor assessed as induction of cell proliferation at 1 uM after 3 days by MTS assay relative to control; type: functional
Summary of the method: (§2)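 LAPC-4 (AR+) cells in RPMI-1640 with 5% dextran-coated charcoal-treated FBS to remove hormones. Triplicate cultures of 10,000 cells preincubated 24 h at 37 °C, 5% CO2. Compounds from 10^-2 M DMSO stock, diluted in medium, added for 3 days (final DMSO 0.05%; vehicle controls). Growth read by MTS. Androgenicity = % proliferation minus basal set at 100%.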

[4] = tested on: LAPC4; assay: Androgenic activity in human LAPC4 cells expressing androgen receptor assessed as induction of cell proliferation at 0.1 uM after 3 days by MTS assay relative to control; type: functional; summary of the method: as §2
[5] = target: T2, 17-beta-hydroxysteroid dehydrogenase type 3 (Rattus norvegicus); assay: Inhibition of 17beta-HSD3 in rat testes microsomes using [14C]-4-androstene-3,17-dione as substrate measured based on 33% of initial enzyme transformation at 10 uM after 2 hrs; settings: Testis; summary of the method: as §1
[6] = target: T2, 17-beta-hydroxysteroid dehydrogenase type 3 (Rattus norvegicus); assay: Inhibition of 17beta-HSD3 in rat testes microsomes using [14C]-4-androstene-3,17-dione as substrate measured based on 33% of initial enzyme transformation at 0.1 uM after 2 hrs; settings: Testis; summary of the method: as §1
[7] = target: T3, 17-beta-hydroxysteroid dehydrogenase type 3 (Homo sapiens) (UniProt P37058); assay: Inhibition of 17beta-HSD3 (unknown origin) expressed in human LNCaP cells using [14C]-4-androstene-3,17-dione as substrate at 1 uM after 3 hrs; type: cell-based
T3 sequence (whole entry): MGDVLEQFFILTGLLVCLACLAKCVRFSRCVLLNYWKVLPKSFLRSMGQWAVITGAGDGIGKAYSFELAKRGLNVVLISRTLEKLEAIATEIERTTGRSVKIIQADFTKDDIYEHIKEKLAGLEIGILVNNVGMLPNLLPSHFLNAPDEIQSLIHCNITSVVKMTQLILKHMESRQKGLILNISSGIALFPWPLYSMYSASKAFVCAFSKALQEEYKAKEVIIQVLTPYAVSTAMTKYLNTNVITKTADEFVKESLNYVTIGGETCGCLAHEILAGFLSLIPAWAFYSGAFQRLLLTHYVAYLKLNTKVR
Summary of the method: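 LNCaP cells stably transfected with 17β-HSD3, kept under hygromycin, which was omitted during assay. 15,000 cells/well grown 3 days in protocol medium, then given 15 nM [14C]-4-androstene-3,17-dione plus inhibitor in DMSO (final 0.05%) for 3 h. Steroids extracted from medium, separated by TLC and quantified. Percent inhibition of T formation calculated.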

[8] = target: T2, 17-beta-hydroxysteroid dehydrogenase type 3 (Rattus norvegicus); assay: Inhibition of 17beta-HSD3 in rat testes microsomes using [14C]-4-androstene-3,17-dione as substrate measured based on 18% of initial enzyme transformation at 0.1 uM after 2 hrs; settings: Testis; summary of the method: as §1
[9] = target: T2, 17-beta-hydroxysteroid dehydrogenase type 3 (Rattus norvegicus); assay: Inhibition of 17beta-HSD3 in rat testes microsomes using [14C]-4-androstene-3,17-dione as substrate measured based on 18% of initial enzyme transformation at 1 uM after 2 hrs; settings: Testis; summary of the method: as §1
[10] = target: T2, 17-beta-hydroxysteroid dehydrogenase type 3 (Rattus norvegicus); assay: Inhibition of 17beta-HSD3 in rat testes microsomes using [14C]-4-androstene-3,17-dione as substrate measured based on 18% of initial enzyme transformation at 0.01 uM after 2 hrs; settings: Testis; summary of the method: as §1
[11] = target: T2, 17-beta-hydroxysteroid dehydrogenase type 3 (Rattus norvegicus); assay: Ratio of delta4-dione IC50 to compound IC50 for 17beta-HSD3 in rat testes microsomes; settings: Testis

SMILES	IC50 [1]	inhibition [2]	Activity [3]	Activity [4]	inhibition [5]	inhibition [6]	inhibition [7]	inhibition [8]	inhibition [9]	inhibition [10]	Ratio IC50 [11]
C[C@]12CC[C@@H](O)C[C@@H]1CC[C@@H]1[C@@H]2CC[C@]2(C)C(=O)CC[C@@H]12 [ANDROSTERONE]	90 nM										
C[C@]12CC[C@@]3(C[C@@H]1CC[C@@H]1[C@@H]2CC[C@]2(C)C(=O)CC[C@@H]12)CN(Cc1ccc(OCc2ccccc2)cc1)CC(=O)O3		90.8%	16.7%	0%	93.4%	80.4%					
C[C@]12CCC(=O)C=C1CC[C@@H]1[C@@H]2CC[C@]2(C)C(=O)CC[C@@H]12 [ANDROSTENEDIONE]	169 nM										
C[C@]12CC[C@@]3(C[C@@H]1CC[C@@H]1[C@@H]2CC[C@]2(C)C(=O)CC[C@@H]12)CN(Cc1ccc(-c2ccccc2)cc1)CC(=O)O3		93.1%	55.1%	47.7%	95.2%	81.9%					
O=C1OC2(CCCCC2)CN[C@H]1Cc1ccccc1					20.6%						
O=C1OC2(CCCCC2)CN(Cc2ccccc2)[C@H]1Cc1ccccc1					29.2%						
C[C@]12CC[C@@]3(C[C@@H]1CC[C@@H]1[C@@H]2CC[C@]2(C)C(=O)CC[C@@H]12)CN(S(=O)(=O)c1ccc(C(F)(F)F)cc1)CC(=O)O3	28 nM		0%	0%			10%	48.6%	85.1%	32.9%	6
C[C@]12CC[C@@]3(C[C@@H]1CC[C@@H]1[C@@H]2CC[C@]2(C)C(=O)CC[C@@H]12)CN(Cc1ccc(Br)cc1)CC(=O)O3		92.9%	45.7%	21.8%	91.6%	79.1%					
C[C@]12CC[C@@]3(C[C@@H]1CC[C@@H]1[C@@H]2CC[C@]2(C)C(=O)CC[C@@H]12)CN(C(=O)c1ccc(C(F)(F)F)cc1)CC(=O)O3	88 nM		0%	0%			40%	45.4%	87.1%	24.3%	2
